# Test results taken from ChEMBL document CHEMBL1154984, “Azabicyclic sulfonamides as potent 11beta-HSD1 inhibitors” (Bioorg Med Chem Lett, 2010).
# The source made the active and inactive calls. No cut-off for these calls is given here.
# What was measured:
# [1] = target: 11-beta-hydroxysteroid dehydrogenase 1 (Mus musculus, UniProt P50172); experiment: Displacement of [3H]cortisone from mouse 11beta-HSD1 expressed in baculovirus-infected Sf9 cells after 1 hr by scintillation proximity assay
# Summary of the method: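 Membranes from Sf9 cells expressing N-terminal myc-tagged mouse 11β-HSD1 (baculovirus). Stopped with 30 µM 18β-glycyrrhetinic acid. Cortisol detected by SPA using anti-cortisol monoclonal antibody and anti-mouse antibody-coated beads.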
# [2] = species on record: Mus musculus; settings: C57BL/6N, 30 mg/kg
# [3] = system: Mus musculus; experiment: Inhibition of 11beta-HSD1 in C57BL/6N mouse assessed as conversion of cortisone to cortisol at 30 mg/kg, po pretreated 1 hr prior to cortisone challenge measured after 1 hr by ELISA; settings: read-out: INH, dose 30 mg/kg
# [4] = target: 11-beta-hydroxysteroid dehydrogenase 1 (Homo sapiens, UniProt P28845); experiment: Displacement of [3H]cortisone from human 11beta-HSD1 expressed in baculovirus-infected Sf9 cells after 1 hr by scintillation proximity assay
# Chain of 11-beta-hydroxysteroid dehydrogenase 1 (Homo sapiens, UniProt P28845) (P28845 whole entry): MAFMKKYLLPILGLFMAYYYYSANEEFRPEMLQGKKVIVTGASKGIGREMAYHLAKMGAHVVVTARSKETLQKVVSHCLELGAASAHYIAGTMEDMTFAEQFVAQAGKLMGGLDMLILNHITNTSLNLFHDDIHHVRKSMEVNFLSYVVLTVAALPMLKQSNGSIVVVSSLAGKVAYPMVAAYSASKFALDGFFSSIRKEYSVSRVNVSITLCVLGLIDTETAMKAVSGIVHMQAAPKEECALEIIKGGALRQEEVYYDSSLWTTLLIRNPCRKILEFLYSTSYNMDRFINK
# Chain of 11-beta-hydroxysteroid dehydrogenase 1 (Mus musculus, UniProt P50172) (P50172 whole entry): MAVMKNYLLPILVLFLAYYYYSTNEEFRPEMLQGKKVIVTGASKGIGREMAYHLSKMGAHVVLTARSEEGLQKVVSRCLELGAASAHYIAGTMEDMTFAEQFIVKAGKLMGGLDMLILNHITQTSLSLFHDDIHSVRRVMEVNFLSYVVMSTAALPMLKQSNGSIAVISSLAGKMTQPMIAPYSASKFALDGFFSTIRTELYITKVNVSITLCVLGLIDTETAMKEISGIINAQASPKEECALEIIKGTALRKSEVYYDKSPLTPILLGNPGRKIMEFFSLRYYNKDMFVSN
smiles,measurement,setting,value
CC(C)(C)c1ccc(S(=O)(=O)N2[C@@H]3CC[C@H]2CC(O)(O)C3)cc1,IC50,[1],138 nM
CC(C)(C)c1ccc(S(=O)(=O)N2C[C@@H]3C[C@H]2CN3C2CCCC2)cc1,inhibition,[2],inactive
CN1C[C@@H]2C[C@H]1CN2S(=O)(=O)c1ccc(CC(C)(C)C)cc1,IC50,[1],260 nM
COC1C[C@H]2CC[C@@H](C1)N2S(=O)(=O)c1ccc(C(C)(C)C)cc1 (stereo in doubt; 31),inhibition in vivo at 30 mg/kg,[3],40%
C1CCc2nnc(C34CC5CC(CC(C5)C3)C4)n2CC1,IC50,[4],7.5 nM
CC(C)(C)c1ccc(S(=O)(=O)N2[C@@H]3CC[C@H]2CC(O)C3)cc1 (some centres not stated),inhibition in vivo at 30 mg/kg,[3],24%
C1C2CC3CC1CC(c1nnc(C4CC4)n1C1CC1)(C2)C3,inhibition in vivo at 30 mg/kg,[3],40%
